Source: ChEMBL document CHEMBL4118153, “Exploiting polarity and chirality to probe the Hsp90 C-terminus” (Bioorg Med Chem, 2018)
Blank lines part the entries; values can stand above or below the compound they belong to. Activity calls are given as the source filed them. The rule behind the calls is not given here.

Assays:
MCF7 = assay: Antiproliferative activity against human MCF7 cells after 72 hrs by MTS/PMS assay; type: functional, cell-based; conditions: MCF7, 72 h
Summary of the method: (§1)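 Cells were grown in 1:1 Advanced DMEM/F12 with non-essential amino acids, 2 mM L-glutamine, penicillin/streptomycin and 10% FBS at 37 °C, 5% CO2. They were seeded at 2000/well and left to attach overnight, then exposed to serial compound dilutions (1% DMSO final) for 72 h. Viable cells were read with an […] proliferation kit and normalized to 1% DMSO controls (100%). IC50 came from separate triplicate experiments.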

SK-BR-3 [1] = assay: Antiproliferative activity against human SKBR3 cells after 72 hrs by MTS/PMS assay; type: functional, cell-based; conditions: SK-BR-3, 72 h; summary of the method: as §1
Heat shock protein HSP90 [2] = molecular target: T1, Heat shock protein HSP90 (Homo sapiens, UniProt P07900+P08238); assay: Inhibition of Hsp90 C-terminal domain in human MCF7 cells assessed as induction of CDK6 degradation at 0.5 to 5 fold antiproliferative EC50 after 24 hrs by Western blot analysis; type: cell-based
Summary of the method: (§2)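 MCF-7 cells, cultured as for proliferation, were treated for 24 h with compound in DMSO (1% final) or DMSO vehicle. Cells were harvested in cold PBS and lysed on ice for 1 h in RIPA with 1 mM PMSF, 2 mM orthovanadate and protease inhibitors. Lysates were cleared at 14000g, quantified by BCA, and 20 μg protein was run reducing, blotted to nitrocellulose and probed with specific antibodies plus HRP secondary, with chemiluminescent detection.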

Heat shock protein HSP90 [3] = molecular target: T1, Heat shock protein HSP90; assay: Inhibition of Hsp90 C-terminal domain in human MCF7 cells assessed as effect on heat shock response-induced Hsp70 level at 0.5 to 5 fold antiproliferative EC50 after 24 hrs by Western blot analysis; type: cell-based; conditions: mcf7, 24 h; summary of the method: as §2
Heat shock protein HSP90 [4] = molecular target: T1, Heat shock protein HSP90; assay: Inhibition of Hsp90 C-terminal domain in human MCF7 cells assessed as effect on heat shock response-induced Hsp90 level at 0.5 to 5 fold antiproliferative EC50 after 24 hrs by Western blot analysis; type: cell-based; conditions: mcf7, 24 h; summary of the method: as §2
Heat shock protein HSP90 [5] = molecular target: T1, Heat shock protein HSP90; assay: Inhibition of Hsp90 C-terminal domain in human MCF7 cells assessed as induction of ERalpha degradation at 0.5 to 5 fold antiproliferative EC50 after 24 hrs by Western blot analysis; type: cell-based; summary of the method: as §2
Heat shock protein HSP90 [6] = molecular target: T1, Heat shock protein HSP90; assay: Inhibition of Hsp90 C-terminal domain in human MCF7 cells assessed as induction of Her2 degradation at 0.5 to 5 fold antiproliferative EC50 after 24 hrs by Western blot analysis; type: cell-based; summary of the method: as §2
SK-BR-3 [7] = assay: Antiproliferative activity against human SKBR3 cells; type: functional, cell-based; summary of the method: as §1

- EC50 (MCF7): 2.1 µM
- EC50 (SK-BR-3 [1]): 4 µM
SMILES: COCCN1CCC(Oc2ccc3cc(NC(=O)c4ccc(OC)c(-c5cccc(OC)c5)c4)c(=O)oc3c2C)CC1

- inhibition (Heat shock protein HSP90 [2]): Active
- inhibition (Heat shock protein HSP90 [5]): Active
- inhibition (Heat shock protein HSP90 [6]): Active
SMILES: COc1cccc(-c2cc(C(=O)Nc3cc4ccc(O[C@H]5CC[C@@H](N)CC5)c(C)c4oc3=O)ccc2OC)c1
- inhibition (INH) (Heat shock protein HSP90 [3]): Not Active
- inhibition (INH) (Heat shock protein HSP90 [4]): Not Active

- EC50 (MCF7): 13.3 µM
- EC50 (SK-BR-3 [1]): 7 µM
SMILES: COCCN1CCCC(Oc2ccc3cc(NC(=O)c4ccc(OC)c(-c5cccc(OC)c5)c4)c(=O)oc3c2C)C1 (stereo not drawn)

- EC50 (MCF7): 0.38 µM
- EC50 (SK-BR-3 [1]): 0.285 µM
SMILES: COc1cccc(-c2cc(C(=O)N[C@H]3CC[C@H](c4ccc(OC5CCN(CCO)CC5)cc4)CC3)ccc2OC)c1

- EC50 (SK-BR-3 [7]): 7 µM
SMILES: COc1cccc(-c2cc(C(=O)Nc3cc4ccc(O[C@@H]5OC(C)(C)[C@H](OC)[C@@H](O)[C@H]5O)c(C)c4oc3=O)ccc2OC)c1

- EC50 (MCF7): 1.9 µM
- EC50 (SK-BR-3 [1]): 2.1 µM
SMILES: COc1cccc(-c2cc(C(=O)Nc3cc4ccc(OC5CCN(CCO)CC5)c(C)c4oc3=O)ccc2OC)c1

- EC50 (MCF7): 0.52 µM
- EC50 (SK-BR-3 [1]): 0.363 µM
SMILES: COCCN1CCC(Oc2ccc([C@H]3CC[C@H](NC(=O)c4ccc(OC)c(-c5cccc(OC)c5)c4)CC3)cc2)CC1

The next lines start with the compound.

SMILES: COc1cccc(-c2cc(C(=O)Nc3cc4ccc(O[C@H]5CC[C@H](N(C)C)CC5)c(C)c4oc3=O)ccc2OC)c1
- inhibition (Heat shock protein HSP90 [2]): Active
- inhibition (INH) (Heat shock protein HSP90 [3]): Not Active
- inhibition (INH) (Heat shock protein HSP90 [4]): Not Active
- inhibition (Heat shock protein HSP90 [5]): Active
- inhibition (Heat shock protein HSP90 [6]): Active

SMILES: COCCN1CCCC(Oc2ccc([C@H]3CC[C@H](NC(=O)c4ccc(OC)c(-c5cccc(OC)c5)c4)CC3)cc2)C1 (stereo partly drawn)
- EC50 (MCF7): 3 µM
- EC50 (SK-BR-3 [1]): 0.9 µM

SMILES: CO[C@@H]1[C@@H](OC(N)=O)[C@@H](O)[C@H](Oc2ccc3c(O)c(NC(=O)c4ccc(O)c(CC=C(C)C)c4)c(=O)oc3c2C)OC1(C)C [NOVOBIOCIN]
- EC50 (SK-BR-3 [7]): 700 µM

SMILES: COc1cccc(-c2cc(C(=O)Nc3cc4ccc(OC5CCCN(CCO)C5)c(C)c4oc3=O)ccc2OC)c1 (stereo not drawn)
- EC50 (MCF7): 2.66 µM
- EC50 (SK-BR-3 [1]): 1.7 µM

SMILES: COc1cccc(-c2cc(C(=O)Nc3cc4ccc(O[C@H]5CC[C@H](N)CC5)c(C)c4oc3=O)ccc2OC)c1
- inhibition (Heat shock protein HSP90 [2]): Active
- inhibition (INH) (Heat shock protein HSP90 [3]): Not Active
- inhibition (INH) (Heat shock protein HSP90 [4]): Not Active
- inhibition (Heat shock protein HSP90 [5]): Active
- inhibition (Heat shock protein HSP90 [6]): Active

SMILES: COc1cccc(-c2cc(C(=O)N[C@H]3CC[C@H](c4ccc(OC5CCCN(CCO)C5)cc4)CC3)ccc2OC)c1 (stereo partly drawn)
- EC50 (MCF7): 0.625 µM
- EC50 (SK-BR-3 [1]): 0.45 µM
